Assay results taken from ChEMBL document CHEMBL4732030, “Aloe-emodin derived azoles as a new structural type of potential antibacterial agents: design, synthesis, and evaluation of the action on membrane, DNA, and MRSA DNA isomerase” (RSC Med Chem, 2021).
Converted amounts (≈) assume the structure as drawn.

Experiments:
Type in all cases: functional
[1] = tested on: Acinetobacter baumannii; assay: Antibacterial activity against Acinetobacter baumannii assessed as inhibition of bacterial growth after 24 hrs by microbroth dilution method
Outline: (§1)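 Bacterial inoculum set to 1×10^5 CFU with sterile saline. Test agents and reference drugs, from DMSO stocks, diluted in Mueller-Hinton broth to 512, 256, 128, 64, 32, 16, 8, 4, 2, 1 and 0.5 µg/mL. Inoculated dilutions incubated 37 °C for 24 h.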

[2] = tested on: Staphylococcus aureus; assay: Antibacterial activity against methicillin resistant Staphylococcus aureus assessed as inhibition of bacterial growth after 24 hrs by microbroth dilution method
Outline: (§2)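 Inoculum adjusted in sterile saline to 1×10^5 CFU. Compounds dissolved in DMSO as stock, then diluted in Mueller-Hinton broth as a two-fold series from 512 to 0.5 µg/mL (11 levels). Inoculated dilutions incubated at 37 °C for 24 h, and the MIC recorded.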

[3] = tested on: Pseudomonas aeruginosa; assay: Antibacterial activity against Pseudomonas aeruginosa assessed as inhibition of bacterial growth after 24 hrs by microbroth dilution method; outline: as §1
[4] = tested on: Staphylococcus aureus; assay: Antibacterial activity against Staphylococcus aureus ATCC 29213 assessed as inhibition of bacterial growth after 24 hrs by microbroth dilution method; outline: as §2
[5] = tested on: Escherichia coli; assay: Antibacterial activity against Escherichia coli ATCC 25922 assessed as inhibition of bacterial growth after 24 hrs by microbroth dilution method; outline: as §1
[6] = tested on: Staphylococcus aureus; assay: Antibacterial activity against Staphylococcus aureus ATCC 25923 assessed as inhibition of bacterial growth after 24 hrs by microbroth dilution method; outline: as §1
[7] = tested on: Pseudomonas aeruginosa; assay: Antibacterial activity against Pseudomonas aeruginosa ATCC 27853 assessed as inhibition of bacterial growth after 24 hrs by microbroth dilution method; outline: as §1
[8] = tested on: Klebsiella pneumoniae; assay: Antibacterial activity against Klebsiella pneumoniae assessed as inhibition of bacterial growth after 24 hrs by microbroth dilution method; outline: as §1
[9] = tested on: Escherichia coli; assay: Antibacterial activity against Escherichia coli assessed as inhibition of bacterial growth after 24 hrs by microbroth dilution method; outline: as §1
[10] = tested on: Staphylococcus aureus; assay: Antibacterial activity against Staphylococcus aureus assessed as inhibition of bacterial growth after 24 hrs by microbroth dilution method; outline: as §1
[11] = tested on: Enterococcus faecalis; assay: Antibacterial activity against Enterococcus faecalis assessed as inhibition of bacterial growth after 24 hrs by microbroth dilution method; outline: as §1
[12] = tested on: Staphylococcus aureus; assay: Potency index, ratio of norfloxacin MIC to compound MIC for antibacterial activity against Staphylococcus aureus incubated for 24 hrs by microbroth dilution method

| Compound | MIC [1] | MIC [2] | MIC [3] | MIC [4] | MIC [5] | MIC [6] | MIC [7] | MIC [8] | MIC [9] | MIC [10] | MIC [11] | Ratio [12] |
| --- | --- | --- | --- | --- | --- | --- | --- | --- | --- | --- | --- | --- |
| O=C1c2cccc(O)c2C(=O)c2c(O)cc(CSc3nc4ccccc4[nH]3)cc21 | 16 mg/L (≈ 39.8 µM) | 32 mg/L (≈ 79.5 µM) | 128 mg/L (≈ 318 µM) | 16 mg/L (≈ 39.8 µM) | 128 mg/L (≈ 318 µM) | 128 mg/L (≈ 318 µM) | 64 mg/L (≈ 159 µM) | 64 mg/L (≈ 159 µM) | 64 mg/L (≈ 159 µM) | 4 mg/L (≈ 9.94 µM) | 32 mg/L (≈ 79.5 µM) | – |
| CCc1nc2ccccc2n1Cc1cc(O)c2c(c1)C(=O)c1cccc(O)c1C2=O | 64 mg/L (≈ 161 µM) | 64 mg/L (≈ 161 µM) | 64 mg/L (≈ 161 µM) | 64 mg/L (≈ 161 µM) | 32 mg/L (≈ 80.3 µM) | 128 mg/L (≈ 321 µM) | 64 mg/L (≈ 161 µM) | 64 mg/L (≈ 161 µM) | 64 mg/L (≈ 161 µM) | 64 mg/L (≈ 161 µM) | 16 mg/L (≈ 40.2 µM) | – |
| O=C1c2cccc(O)c2C(=O)c2c(O)cc(CCl)cc21 | 64 mg/L (≈ 222 µM) | 32 mg/L (≈ 111 µM) | 64 mg/L (≈ 222 µM) | 128 mg/L (≈ 443 µM) | 32 mg/L (≈ 111 µM) | 64 mg/L (≈ 222 µM) | 32 mg/L (≈ 111 µM) | 32 mg/L (≈ 111 µM) | 128 mg/L (≈ 443 µM) | 64 mg/L (≈ 222 µM) | 256 mg/L (≈ 887 µM) | – |
| O=C1c2cccc(O)c2C(=O)c2c(O)cc(Cn3nnc4ccccc43)cc21 | 16 mg/L (≈ 43.1 µM) | 32 mg/L (≈ 86.2 µM) | 128 mg/L (≈ 345 µM) | 32 mg/L (≈ 86.2 µM) | 32 mg/L (≈ 86.2 µM) | 256 mg/L (≈ 689 µM) | 64 mg/L (≈ 172 µM) | 128 mg/L (≈ 345 µM) | 128 mg/L (≈ 345 µM) | 128 mg/L (≈ 345 µM) | 32 mg/L (≈ 86.2 µM) | – |
| Cn1ccnc1SCc1cc(O)c2c(c1)C(=O)c1cccc(O)c1C2=O | 32 mg/L (≈ 87.3 µM) | 128 mg/L (≈ 349 µM) | 128 mg/L (≈ 349 µM) | 128 mg/L (≈ 349 µM) | 128 mg/L (≈ 349 µM) | 256 mg/L (≈ 699 µM) | 64 mg/L (≈ 175 µM) | 128 mg/L (≈ 349 µM) | 128 mg/L (≈ 349 µM) | 128 mg/L (≈ 349 µM) | 128 mg/L (≈ 349 µM) | – |
| O=C1c2cccc(O)c2C(=O)c2c(O)cc(CSc3nnc[nH]3)cc21 | 64 mg/L (≈ 181 µM) | 64 mg/L (≈ 181 µM) | 32 mg/L (≈ 90.6 µM) | 16 mg/L (≈ 45.3 µM) | 64 mg/L (≈ 181 µM) | 16 mg/L (≈ 45.3 µM) | 64 mg/L (≈ 181 µM) | 64 mg/L (≈ 181 µM) | 128 mg/L (≈ 362 µM) | 16 mg/L (≈ 45.3 µM) | 128 mg/L (≈ 362 µM) | – |
| Cc1nnnn1Cc1cc(O)c2c(c1)C(=O)c1cccc(O)c1C2=O | 32 mg/L (≈ 95.2 µM) | 32 mg/L (≈ 95.2 µM) | 128 mg/L (≈ 381 µM) | 64 mg/L (≈ 190 µM) | 64 mg/L (≈ 190 µM) | 64 mg/L (≈ 190 µM) | 32 mg/L (≈ 95.2 µM) | 64 mg/L (≈ 190 µM) | 64 mg/L (≈ 190 µM) | 16 mg/L (≈ 47.6 µM) | 16 mg/L (≈ 47.6 µM) | – |
| Cn1nnnc1SCc1cc(O)c2c(c1)C(=O)c1cccc(O)c1C2=O | 64 mg/L (≈ 174 µM) | 32 mg/L (≈ 86.9 µM) | 64 mg/L (≈ 174 µM) | 32 mg/L (≈ 86.9 µM) | 64 mg/L (≈ 174 µM) | 16 mg/L (≈ 43.4 µM) | 64 mg/L (≈ 174 µM) | 128 mg/L (≈ 347 µM) | 128 mg/L (≈ 347 µM) | 8 mg/L (≈ 21.7 µM) | 128 mg/L (≈ 347 µM) | 2 |
| O=C1c2cccc(O)c2C(=O)c2c(O)cc(Cn3cncn3)cc21 | 32 mg/L (≈ 99.6 µM) | 32 mg/L (≈ 99.6 µM) | 32 mg/L (≈ 99.6 µM) | 32 mg/L (≈ 99.6 µM) | 64 mg/L (≈ 199 µM) | 16 mg/L (≈ 49.8 µM) | 32 mg/L (≈ 99.6 µM) | 64 mg/L (≈ 199 µM) | 64 mg/L (≈ 199 µM) | 8 mg/L (≈ 24.9 µM) | 128 mg/L (≈ 398 µM) | – |
